From ChEMBL document CHEMBL3351861, “New synthetic sulfone derivatives inhibit growth, adhesion and the leucine arylamidase APE2 gene expression of Candida albicans in vitro” (2015)
≈ marks a conversion by molar mass, not a printed value.

Key:
[1] = tested on: Candida albicans; assay: Inhibition of cell adhesion of compound pre-treated Candida albicans CAI4 expressing delta-efg1/delta-cph1 gene to human Caco2 cells assessed as cell adhesion level at 2 ug/ml pre-incubated for 18 hrs by colony counting method (reference value: 1.22 +/- 0.78%); assay type: functional, Caco-2; design: scale not given: the % may be the effect or the level left
[2] = tested on: Candida albicans; assay: Inhibition of cell adhesion of compound pre-treated Candida albicans CAI4 expressing delta-cph1 (CPH1) gene to human Caco2 cells assessed as cell adhesion level at 4 ug/ml pre-incubated for 18 hrs by colony counting method (reference value: 5.37 +/- 12.4%); assay type: functional, Caco-2; design: scale not given: the % may be the effect or the level left
[3] = tested on: Candida albicans; assay: Inhibition of cell adhesion of compound pre-treated Candida albicans CAI4 expressing delta-cph1 gene to human Caco2 cells assessed as cell adhesion level at 16 ug/ml pre-incubated by colony counting method (reference value: 1.6 +/- 0.65%); design: scale not given: the % may be the effect or the level left
[4] = tested on: Candida albicans; assay: Inhibition of cell adhesion of compound pre-treated Candida albicans CAI4 expressing delta-cph1/delta-efg1 (EFG1) gene to human Caco2 cells assessed as cell adhesion level at 16 ug/ml pre-incubated for 18 hrs by colony counting method (reference value: 1.24 +/- 1.06%); assay type: functional, Caco-2; design: scale not given: the % may be the effect or the level left
[5] = tested on: Candida albicans; assay: Antifungal activity against Candida albicans CAI4 expressing delta-efg1 (EFG1) gene assessed as growth inhibition at 4 ug/ml by CLSI M27-A3 method; assay type: functional; conditions: read-out: GI
Outline: (§1)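 CLSI M27-A3 broth microdilution in RPMI, read after 48 h. Strains pre-grown 18 h in YEPD at 30°C. Final inoculum 0.5×10^2–2.5×10^3 cells/ml. Two-fold dilutions in RPMI came from a 1600 µg/ml stock in water with 9% DMSO; final DMSO was 0.09%. OD405 read, % inhibition = 100 − (CTW−SCW)/(GCW−SCW). Triplicate on three occasions, mean±SD.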

[6] = tested on: Candida albicans; assay: Antifungal activity against Candida albicans CAI4 expressing delta-cph1 gene assessed as growth inhibition at 8 ug/ml by CLSI M27-A3 method; assay type: functional; conditions: read-out: GI; outline: as §1
[7] = tested on: Candida albicans; assay: Inhibition of cell adhesion of compound pre-treated Candida albicans CAI4 expressing delta-efg1/delta-cph1 gene to human Caco2 cells assessed as cell adhesion level at 4 ug/ml pre-incubated for 18 hrs by colony counting method (reference value: 1.22 +/- 0.78%); assay type: functional, Caco-2; design: scale not given: the % may be the effect or the level left
[8] = tested on: Candida albicans; assay: Antifungal activity against Candida albicans CAI4 expressing delta-efg1 gene assessed as growth inhibition at by CLSI M27-A3 method; assay type: functional
Outline: (§2)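 CLSI M27-A3 broth microdilution in RPMI. Final inoculum 0.5×10^2 to 2.5×10^3 cells/ml. Seven two-fold concentrations from 0.25 to 16 µg/ml, with DMSO held at 0.09% (v/v) in all wells. Compound-free growth controls and sterility controls are run for each strain. […] Triplicate on three occasions.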

[9] = tested on: Candida albicans; assay: Antifungal activity against Candida albicans CAI4 expressing delta-efg1 (EFG1) gene assessed as growth inhibition at 8 ug/ml by CLSI M27-A3 method; assay type: functional; conditions: read-out: GI; outline: as §1
[10] = tested on: Candida albicans; assay: Antifungal activity against Candida albicans CAI4 expressing delta-cph1/delta-efg1 (EFG1) gene assessed as growth inhibition at 16 ug/ml by CLSI M27-A3 method; assay type: functional; conditions: read-out: GI; outline: as §1
[11] = tested on: Candida albicans; assay: Antifungal activity against Candida albicans CAI4 expressing delta-cph1 gene assessed as growth inhibition at 16 ug/ml by CLSI M27-A3 method; assay type: functional; conditions: read-out: GI; outline: as §1
[12] = tested on: Candida albicans; assay: Antifungal activity against Candida albicans CAI4 expressing delta-cph1 (CPH1) gene assessed as growth inhibition at 16 ug/ml by CLSI M27-A3 method; assay type: functional; conditions: read-out: GI; outline: as §1
[13] = tested on: Candida albicans; assay: Antifungal activity against Candida albicans CAI4 expressing delta-cph1 gene assessed as growth inhibition at by CLSI M27-A3 method; assay type: functional
[14] = tested on: Candida albicans; assay: Inhibition of cell adhesion of compound pre-treated Candida albicans CAI4 expressing delta-efg1 gene to human Caco2 cells assessed as cell adhesion level at 2 ug/ml pre-incubated for 18 hrs by colony counting method (reference value: 2.1 +/- 3.52%); assay type: functional, Caco-2; design: scale not given: the % may be the effect or the level left
[15] = tested on: Candida albicans; assay: Inhibition of cell adhesion of compound pre-treated Candida albicans CAI4 expressing delta-cph1 gene to human Caco2 cells assessed as cell adhesion level at 2 ug/ml pre-incubated for 18 hrs by colony counting method (reference value: 1.6 +/- 0.65%); assay type: functional, Caco-2; design: scale not given: the % may be the effect or the level left
[16] = tested on: Candida albicans; assay: Antifungal activity against Candida albicans CAI4 expressing delta-cph1/delta-efg1 (EFG1) gene assessed as growth inhibition at by CLSI M27-A3 method; assay type: functional
[17] = tested on: Candida albicans; assay: Inhibition of cell adhesion of compound pre-treated Candida albicans 90028 to human Caco2 cells assessed as cell adhesion level at 8 ug/ml pre-incubated for 18 hrs by colony counting method (reference value: 1.58 +/- 0.67%); assay type: functional, Caco-2; design: scale not given: the % may be the effect or the level left
[18] = tested on: Candida albicans; assay: Antifungal activity against Candida albicans 90028 assessed as growth inhibition at by CLSI M27-A3 method; assay type: functional
[19] = tested on: Candida albicans; assay: Antifungal activity against Candida albicans CAI4 expressing delta-efg1 gene assessed as growth inhibition at 2 ug/ml by CLSI M27-A3 method; assay type: functional; conditions: read-out: GI; outline: as §2
[20] = tested on: Candida albicans; assay: Antifungal activity against Candida albicans CAI4 expressing delta-cph1 gene assessed as growth inhibition at 2 ug/ml by CLSI M27-A3 method; assay type: functional; conditions: read-out: GI; outline: as §1
[21] = tested on: Candida albicans; assay: Antifungal activity against Candida albicans CAI4 expressing delta-efg1 (EFG1) gene assessed as growth inhibition at 0.5 ug/ml by CLSI M27-A3 method; assay type: functional; conditions: read-out: GI; outline: as §1
[22] = tested on: Candida albicans; assay: Antifungal activity against Candida albicans 90028 assessed as growth inhibition at 0.25 ug/ml by CLSI M27-A3 method; assay type: functional; conditions: read-out: GI; outline: as §1
[23] = tested on: Candida albicans; assay: Antifungal activity against Candida albicans CAI4 expressing delta-cph1/delta-efg1 gene assessed as growth inhibition at 8 ug/ml by CLSI M27-A3 method; assay type: functional; conditions: read-out: GI; outline: as §1
[24] = tested on: Candida albicans; assay: Inhibition of cell adhesion of compound pre-treated Candida albicans CAI4 expressing delta-efg1 gene to human Caco2 cells assessed as cell adhesion level at 16 ug/ml pre-incubated for 18 hrs by colony counting method (reference value: 2.1 +/- 3.52%); assay type: functional, Caco-2; design: scale not given: the % may be the effect or the level left
[25] = tested on: Candida albicans; assay: Antifungal activity against Candida albicans CAI4 expressing delta-cph1 gene assessed as growth inhibition at 1 ug/ml by CLSI M27-A3 method; assay type: functional; conditions: read-out: GI; outline: as §1
[26] = tested on: Candida albicans; assay: Inhibition of cell adhesion of compound pre-treated Candida albicans CAI4 expressing delta-efg1 (EFG1) gene to human Caco2 cells assessed as cell adhesion level at 16 ug/ml pre-incubated for 18 hrs by colony counting method (reference value: 2.6 +/- 2.33%); assay type: functional, Caco-2; design: scale not given: the % may be the effect or the level left
[27] = tested on: Candida albicans; assay: Antifungal activity against Candida albicans CAI4 expressing delta-cph1/delta-efg1 gene assessed as growth inhibition at by CLSI M27-A3 method; assay type: functional
[28] = tested on: Candida albicans; assay: Antifungal activity against Candida albicans CAI4 expressing delta-efg1 gene assessed as growth inhibition at 0.25 ug/ml by CLSI M27-A3 method; assay type: functional; conditions: read-out: GI; outline: as §1
[29] = tested on: Candida albicans; assay: Antifungal activity against Candida albicans CAI4 expressing delta-cph1/delta-efg1 gene assessed as growth inhibition at 0.5 ug/ml by CLSI M27-A3 method; assay type: functional; conditions: read-out: GI; outline: as §1
[30] = tested on: Candida albicans; assay: Antifungal activity against Candida albicans CAI4 expressing delta-efg1 (EFG1) gene assessed as growth inhibition at 1 ug/ml by CLSI M27-A3 method; assay type: functional; conditions: read-out: GI; outline: as §1

SMILES	Activity [1] [%]	Activity [2] [%]	Activity [3] [%]	Activity [4] [%]	inhibition of growth at 4 µg/mL [5] [%]	inhibition of growth at 8 µg/mL [6] [%]	Activity [7] [%]	MIC90 [8] [µg/mL]	inhibition of growth at 8 µg/mL [9] [%]	inhibition of growth at 16 µg/mL [10] [%]	inhibition of growth at 16 µg/mL [11] [%]	inhibition of growth at 16 µg/mL [12] [%]	MIC90 [13] [µg/mL]	Activity [14] [%]	Activity [15] [%]	MIC90 [16] [µg/mL]	Activity [17] [%]	MIC90 [18] [µg/mL]	inhibition of growth at 2 µg/mL [19] [%]	inhibition of growth at 2 µg/mL [20] [%]	further results
O=[N+]([O-])c1cc(S(=O)(=O)C(Cl)(Cl)Br)ccc1Cl	0.78	1.39	0.56	0.75	99.3	99.3	1.02	16 (≈ 41.7 µM)	99.4	99.8	99.6	99.8	16 (≈ 41.7 µM)	0.9	0.43	16 (≈ 41.7 µM)	2.2	16 (≈ 41.7 µM)	98.9	98.9	inhibition of growth at 0.5 µg/mL [21]: 99%; inhibition of growth at 0.25 µg/mL [22]: 98.6%; inhibition of growth at 8 µg/mL [23]: 99.4%; Activity [24]: 0.99%; inhibition of growth at 1 µg/mL [25]: 97.8%; Activity [26]: 0.77%; MIC90 [27]: 16 µg/mL (≈ 41.7 µM); inhibition of growth at 0.25 µg/mL [28]: 98.4%; inhibition of growth at 0.5 µg/mL [29]: 98.6%; inhibition of growth at 1 µg/mL [30]: 99.2%
O=[N+]([O-])c1cc(S(=O)(=O)C(Cl)Cl)ccc1Cl	0.47	1.28	1.03	1.68	98.5	99.2	0.36	16 (≈ 52.5 µM)	98.9	99.4	99.6	99.4	16 (≈ 52.5 µM)	1.1	0.8	16 (≈ 52.5 µM)	2.05	16 (≈ 52.5 µM)	99.4	99	inhibition of growth at 0.5 µg/mL [21]: 95.4%; inhibition of growth at 0.25 µg/mL [22]: 99.1%; inhibition of growth at 8 µg/mL [23]: 99.4%; Activity [24]: 1.06%; inhibition of growth at 1 µg/mL [25]: 99.3%; Activity [26]: 0.79%; MIC90 [27]: 16 µg/mL (≈ 52.5 µM); inhibition of growth at 0.25 µg/mL [28]: 99.1%; inhibition of growth at 0.5 µg/mL [29]: 99.1%; inhibition of growth at 1 µg/mL [30]: 96%
NNc1ccc(S(=O)(=O)C(Cl)(Br)Br)cc1[N+](=O)[O-]	2.94	0.76	0.37	1.5	99.3	100	2.74	4 (≈ 9.45 µM)	99.8	100	100	99.8	4 (≈ 9.45 µM)	1.32	0.51	4 (≈ 9.45 µM)	2.66	4 (≈ 9.45 µM)	99.7	100	inhibition of growth at 0.5 µg/mL [21]: 98.8%; inhibition of growth at 0.25 µg/mL [22]: 17%; inhibition of growth at 8 µg/mL [23]: 100%; Activity [24]: 0.81%; inhibition of growth at 1 µg/mL [25]: 99.8%; Activity [26]: 0.89%; MIC90 [27]: 4 µg/mL (≈ 9.45 µM); inhibition of growth at 0.25 µg/mL [28]: 70.8%; inhibition of growth at 0.5 µg/mL [29]: 97%; inhibition of growth at 1 µg/mL [30]: 98.8%
